# High-throughput results (PubChem BioAssay)
# In the library only some 3.7% were active in any assay of this set; here they are far more common.
# Kir21 inh – inhibitors of mouse Kir2.1 inward-rectifier potassium channel; Inward rectifier potassium channel 2 (Mus musculus), P35561; HEK293-Kir2.1, FluxOR thallium flux fluorescence; stronger effect = lower value; B-score at 10 µM; hit rate 0.85% among 310,000;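 active means fluorescence ratio B-score at or below minus 3 SD of library scores, with starting-brightness B-score within 2 SD, cut at about -4.2 in these data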;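 further: channel flux triggered by added potassium and thallium sulfate stimulus; B-score of peak minus minimum fluorescence over baseline after thallium stimulus; more negative B-score means stronger Kir2.1 block with less thallium influx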
# KCNQ1 inh – inhibitors of human KCNQ1 channel, primary screen, cell-based, thallium flux, high-throughput | hit rate 1.3% among 310,000 | AID 2642, 2010 | Potassium voltage-gated channel subfamily KQT member 1 (Homo sapiens), P51787 | CHO-K1 KCNQ1, FluxOR thallium flux fluorescence; stronger effect = higher value | B-score at 10 µM;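 active means compounds whose thallium flux B-score, printed positive for inhibition, exceeds three library SD while starting fluorescence stays within three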;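 further: channel opened by potassium depolarization with thallium stimulus after 20 min compound exposure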
# KCNK3 inh – human KCNK3 channel inhibitors, primary screen, CHO cells, FluxOR thallium flux, B-score; B-score at 10 µM; Potassium channel subfamily K member 3 (Homo sapiens), O14649; hit rate 0.84% among 340,000; FluxOR fluorescence; stronger effect = lower value;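 active means B-score under library mean minus 4 SD, starting fluorescence ratio at most library mean plus 5 SD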;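 further: more negative B-score means stronger inhibition of thallium flux through KCNK3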
# Target sequence (O14649 whole entry, looked up): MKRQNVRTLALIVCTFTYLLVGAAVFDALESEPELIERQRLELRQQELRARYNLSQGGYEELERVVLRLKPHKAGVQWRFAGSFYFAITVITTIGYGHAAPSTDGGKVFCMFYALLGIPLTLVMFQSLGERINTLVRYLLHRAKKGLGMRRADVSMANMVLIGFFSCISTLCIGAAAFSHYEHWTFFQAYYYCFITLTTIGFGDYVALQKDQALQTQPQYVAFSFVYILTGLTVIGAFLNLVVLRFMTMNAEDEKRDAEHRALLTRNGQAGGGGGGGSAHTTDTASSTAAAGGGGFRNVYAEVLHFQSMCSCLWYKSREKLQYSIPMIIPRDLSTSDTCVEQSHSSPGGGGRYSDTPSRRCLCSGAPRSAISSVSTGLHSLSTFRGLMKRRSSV
# KCNQ1 act – potentiators or activators of KCNQ1 channel, primary screen, cell-based, thallium flux, high-throughput; Potassium voltage-gated channel subfamily KQT member 1 (Homo sapiens), P51787; CHO-K1 KCNQ1, thallium flux FluxOR fluorescence; stronger effect = higher value; B-score at 10 µM; hit rate 0.35% among 310,000;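 active means fluorescence ratio B-score, a plate-corrected score, at least three library SD, with initial intensity B-score within 5 SD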
#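 Assay system: CHO-K1 cells stably expressing KCNQ1; Medium: assay buffer with matched DMSO; Also added: K+/Tl+ depolarizing stimulus; Dosing: single dose; Timing: dye 90 min, compound 20 min, room temperature; Measured by: kinetic FluxOR thallium fluorescence, 10-s 1-Hz baseline, 110-s post-stimulus read; Read-out: peak-minus-minimum fluorescence over initial fluorescence, negative-control normalized, B-scored.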
# hERG rescue – hERG rescue from dofetilide block, primary screen, cell-based, CHO-hERG, FluxOR thallium flux, dofetilide IC70. Voltage-gated inwardly rectifying potassium channel KCNH2 (Homo sapiens), Q12809. dofetilide IC70 present. activation (rescue from dofetilide block), less the hit threshold, % at 10 µM. hit rate 0.51% among 310,000. AID 1511, 2009;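 active means activation above the mean of controls blocked by dofetilide plus 5 SD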;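 further: thallium influx through hERG after potassium depolarization seen as dye fluorescence rise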
# KCNK9 inh-1 – KCNK9 potassium channel inhibitors, primary screen, HEK293 cells, thallium flux | Potassium channel subfamily K member 9 (Homo sapiens), Q9NPC2 | FluxOR thallium flux fluorescence; stronger effect = lower value | B-score at 10 µM | hit rate 1.2% among 310,000 | AID 488922, 2010;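 active means ratio B-score over 3 SD below the library mean, with starting fluorescence within 5 SD of its mean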;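 further: negative B-score means less thallium flux so channel inhibition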
# hERG ctr – hERG channel inhibition, counter-screen for Kir2.1 inhibitor project, cell-based, thallium flux | hERG-expressing cells | shares compounds with Kir21 inh | hit rate 20% among 320 | inhibition, % at 10 µM | AID 2236, 2010;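 further: host cells are CHO cells stably expressing hERG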
# KCNK9 inh-2 – KCNK9 channel inhibition, selectivity assay for Kir2.1 inhibitor project, cell-based; AID 2329, 2010; shares compounds with Kir21 inh; inhibition, % at 10 µM; hit rate 5% among 320; KCNK9-expressing cells, ion flux inhibition
# Kir2-1 patch inh – mouse Kir2.1 channel blockers, Kir2.1 inhibitor project, cell-based, secondary, automated electrophysiology; shares compounds with Kir21 inh; Kir2.1 cells, automated patch-clamp current inhibition; inhibition, % at 25 µM; hit rate 71% among 320; AID 463252, 2010
# * hit, by the source's call; i = inactive; · = no result given. Unless noted, how the calls were made is not given here.
SMILES,Kir21 inh,KCNQ1 inh,KCNK3 inh,KCNQ1 act,hERG rescue,KCNK9 inh-1,hERG ctr,KCNK9 inh-2,Kir2-1 patch inh
O=C(Nc1nc2ccsc2c(=O)s1)c1ccc(F)cc1,-0.96,i,i,i,-9,i,·,·,·
CN(Cc1ccccc1)S(=O)(=O)c1ccc(N2CCCC2=O)cc1,·,·,i,·,·,·,·,·,·
CC(C(=O)NCCS(=O)(=O)c1ccc(Br)cc1)S(=O)(=O)c1ccc(Cl)cc1 (centres undefined),-0.02,i,i,i,-1,i,·,·,·
CCCCCCCCCCCCCCCC[n+]1ccc(C(N)=O)cc1,·,·,i,·,·,·,·,·,·
Cc1cc(C)cc(NC(=O)N2CCNC(=O)C2CC(=O)Nc2cc(Cl)ccc2Cl)c1 (centres undefined),0.71,i,i,i,-5,i,·,·,·
CCn1cc(C(=O)NCCc2ccccc2)c(=O)c2cc(S(=O)(=O)N(C)C)ccc21,3.5,i,i,i,-6,i,i,i,i
COc1ccc(CCN(C)C(=O)c2oc3ccccc3c2C)cc1OC,-6.5*,i,i,i,-13,i,i,i,61%*
CCOC(=O)c1nnn(-c2nonc2N)c1CSc1ccc(C)cc1,-8.5*,i,i,i,-8,i,i,i,8.6%*
Cc1ccc(C)c(OCCCNCc2ccccc2)c1,-9.4*,i,i,i,-9,i,i,i,74%*
CCCc1nnc(NC(=O)CN2CCOCC2)s1,-0.55,i,i,i,12*,i,·,·,·
COc1ccc(S(=O)(=O)Nc2cccc3c2O[C@H](CN(C)C(=O)NC(C)C)[C@@H](C)CN([C@H](C)CO)C3=O)cc1,·,·,i,·,·,·,·,·,·
Cc1ccc(C)c(N2CCN(C(=O)CCC(=O)Nc3nnc(C(F)(F)F)s3)CC2)c1,0.21,i,i,i,-8,i,·,·,·
Cc1ccccc1-n1ncc2c1CC(C)(C)CC2NC(=O)CCC(F)(F)F (centres undefined),0.55,i,i,i,-5,i,·,·,·
O=C(NC(=S)Nc1cc([N+](=O)[O-])ccc1O)C1CC1,2.5,i,i,i,-10,i,·,·,·
CSc1ccc(NC(=O)NCCCN2CCC(Cc3ccccc3)CC2)cc1,-6*,i,i,i,-20,i,75%*,i,20%*
CCOc1ccc(C(=O)CSc2nnc(C3CC3)n2C)cc1,0.21,i,i,i,6.4*,i,·,·,·
O=C(Cn1nc(C(F)F)cc1C1CC1)N1CCCC1,0.09,i,i,i,-2,i,·,·,·
C#CCOCCOCCOCCNc1nc(N2CCN(C(=O)C([C@@H](C)CC)n3cc(C(N)CC(C)C)nn3)CC2)nc(N2CCN(C(=O)[C@H](CCC(=O)O)n3cc(C(N)Cc4ccc(O)cc4)nn3)CC2)n1 (some centres undefined),-1.4,i,i,i,-1,i,·,·,·
Cc1cc(OCCCC(=O)NCCc2nnc3ccccn23)ccc1Cl,·,·,i,·,·,·,·,·,·
Cc1ccc(S(=O)(=O)Oc2ccccc2/C=N/N=C(N)N)cc1,-11*,i,i,i,-20,i,61%*,i,i
CC(C)c1ccc(C(C)NCCS(=O)(=O)c2ccc(Cl)cc2)cc1 (centres undefined),-8*,i,i,i,-15,i,i,i,5.1%*
CC1(C)CC(=O)c2c(O)cc(OCC(=O)Nc3ccc(S(N)(=O)=O)cc3)cc2O1,-0.01,i,i,i,-5,i,·,·,·
Cc1[nH]n(-c2ccccc2)c(=O)c1S(=O)(=O)c1ccccc1,-15*,i,i,i,-14,i,i,i,66%*
O=C(CCCN1CCC(O)(c2ccc(Cl)cc2)CC1)c1ccc(F)cc1,-5.5*,i,i,i,·,i,·,i,55%*
c1cc(CN2CCCCC2)cc(OCCCNc2nc3ccccc3s2)c1,-7.3*,i,i,i,-10,i,i,i,48%*
SMILES,Kir21 inh,KCNQ1 inh,KCNK3 inh,KCNQ1 act,hERG rescue,KCNK9 inh-1,hERG ctr,KCNK9 inh-2,Kir2-1 patch inh
O=C(NCCCN1CCOCC1)c1ccc(CSc2ccc(Cl)cc2)cc1,-7.8*,i,i,i,-13,i,46%*,i,21%*
COc1ccc(CN2CCCN(S(=O)(=O)c3ccc(Br)cc3)CC2)cc1,-6.8*,i,i,i,-11,i,67%*,i,31%*
O=C(O)COc1c(-c2ccco2)oc2ccccc2c1=O,-0.27,i,i,i,-7,i,·,·,·
O=C(Nc1ccncc1)c1ccc(Cl)c(S(=O)(=O)N2CCCCC2)c1,-1.5,i,i,i,-15,i,·,·,·
Cc1cc(C)c2nc(N(CCCN(C)C)C(=O)c3ccc4c(c3)OCCO4)sc2c1,-6.4*,i,i,i,-14,i,66%*,i,i
CCOc1cccc(CNCc2cccnc2)c1OCc1ccccc1,-7.5*,i,i,i,-1,i,i,i,40%*
CCCN(CC(=O)Nc1ccccc1C)C(=O)Cc1n[nH]c(=O)c2ccccc12,·,·,i,·,·,·,·,·,·
CC(=O)OC[C@H]1O[C@@H](n2ncc(=O)[nH]c2=O)[C@H](OC(C)=O)[C@@H]1OC(C)=O,1.2,i,·,i,-3,i,·,·,·
O=C(Nc1ccccc1OC(F)F)c1ccc(S(=O)(=O)N2CCCC2)cc1,·,·,i,·,·,·,·,·,·
Cn1c(-c2ccc(F)cc2)cnc1NCc1ccc(F)cc1,-10*,i,i,i,-12,i,i,i,60%*
CCC1CCCCN1C(=S)NC(=O)c1cccc([N+](=O)[O-])c1 (centres undefined),2.7,i,i,28*,20*,i,i,i,i
